From ChEMBL document CHEMBL1133696, “Development of a lead inhibitor for the A16V+S108T mutant of dihydrofolate reductase from the cycloguanil-resistant strain (T9/94) of Plasmodium falciparum” (J Med Chem, 2000) come the findings set out here.

Assay [1] deals with Bifunctional dihydrofolate reductase-thymidylate synthase (Plasmodium falciparum K1) (UniProt P13922). As to the kind of experiment: Evaluated for activity of compound relative to Cycloguanil.
For assay [2] the target is unchanged. In words: Evaluated for activity of relative to Cycloguanil.
The target in assay [3] is T1, Bifunctional dihydrofolate reductase-thymidylate synthase (Plasmodium falciparum K1, UniProt P13922, A16V/S108T). In words: Inhibition constant (Ki mut) against A16V+S108T Mutant DHFRs of Plasmodium falciparum.
T1 sequence (P13922 whole entry, looked up, stated change not applied): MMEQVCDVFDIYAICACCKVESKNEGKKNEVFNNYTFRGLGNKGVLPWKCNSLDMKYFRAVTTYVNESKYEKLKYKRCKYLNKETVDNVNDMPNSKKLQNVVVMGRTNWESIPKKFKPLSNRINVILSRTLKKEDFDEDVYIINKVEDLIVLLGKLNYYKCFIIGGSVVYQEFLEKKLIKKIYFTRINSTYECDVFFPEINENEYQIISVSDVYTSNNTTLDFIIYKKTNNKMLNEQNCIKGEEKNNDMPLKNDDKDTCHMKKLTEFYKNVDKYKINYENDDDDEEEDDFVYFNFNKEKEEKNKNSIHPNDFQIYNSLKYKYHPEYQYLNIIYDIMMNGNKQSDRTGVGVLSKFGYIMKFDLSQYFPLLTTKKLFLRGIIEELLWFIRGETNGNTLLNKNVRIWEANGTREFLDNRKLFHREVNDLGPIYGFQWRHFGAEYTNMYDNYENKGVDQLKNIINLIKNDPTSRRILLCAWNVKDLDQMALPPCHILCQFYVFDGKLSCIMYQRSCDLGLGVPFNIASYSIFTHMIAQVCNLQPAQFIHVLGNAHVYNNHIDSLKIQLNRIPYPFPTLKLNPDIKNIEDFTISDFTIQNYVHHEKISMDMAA
Assay [4] deals with Plasmodium falciparum. In words: Growth inhibition (IC50) against Plasmodium falciparum wild-type TM4/8.2. The assay is classed as functional, organism-based. Summed up: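 TM4/8.2 clone (wild-type DHFR) grown in human erythrocytes, RPMI 1640 with 25 mM HEPES pH 7.4, 0.2% NaHCO3, gentamicin, 10% human serum, 37 °C, 3% CO2. Drug from DMSO (final 0.1%), 1.5% cell suspension at 1-2% parasitemia; [3H]-hypoxanthine added after 24 h, a further 18-24 h incubation. IC50 from sigmoidal incorporation-versus-concentration curve.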

Assay [5] has as its system Plasmodium falciparum. As to the kind of experiment: Inhibition of Plasmodium falciparum T9/94 mutant. It is filed as functional, organism-based. The method, boiled down:
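Parasites kept in human erythrocytes in RPMI 1640 with 25 mM HEPES pH 7.4, 0.2% NaHCO3, gentamicin and 10% human serum, at 37 °C under 3% CO2. Clones used were TM4/8.2 (wild-type DHFR) and T9/94 RC17 (A16V+S108T). Drug dilutions were made from DMSO stocks, final DMSO 0.1%, and added to a 1.5% cell suspension at 1-2% parasitemia. After 24 h, 0.25 µCi [3H]-hypoxanthine was added for a further 18-24 h, then scintillation counting. IC50 taken from a sigmoidal curve.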

Assay [6] concerns the target Bifunctional dihydrofolate reductase-thymidylate synthase (Plasmodium falciparum K1) (UniProt P13922). As to the kind of experiment: Selectivity ratio of growth inhibition against Plasmodium falciparum TM4/8.2(wild-type) and T9/94(mutant). The assay is classed as functional.
Assay [7] shares this target. In words: Ratio of inhibitory constant of mutant by wild-type DHFRs of Plasmodium falciparum.
Assay [8] has as its target T1, Bifunctional dihydrofolate reductase-thymidylate synthase. In words: Evaluated for inhibition constant (Ki mut) against A16V+S108T Mutant dihydrofolate reductase of Plasmodium falciparum.

SMILES strings stand for the structures.

One may read the Ki as the dissociation constant of the complex between target and ligand, obtained from inhibition or displacement. Higher therefore signals lower affinity. As a reminder, the IC50 is the concentration that gives 50% inhibition. A low value points to inhibition by little substance.

Bifunctional dihydrofolate reductase-thymidylate synthase (Plasmodium falciparum K1), sequence (P13922 whole entry, looked up): as the sequence (P13922 whole entry, looked up, stated change not applied) above

On to `CC(C)C1N=C(N)N=C(N)N1c1ccc(Br)cc1` (stereo unspecified), for which the Relative activity in assay [1] was 0.9; in assay [2] it was 20. The affinity in assay [3], expressed as Ki, was 1200 nM. The IC50 is 638 nM in the assay with Plasmodium falciparum [4] and 725 nM in the assay with Plasmodium falciparum [5]. Further, in assay [6], the IC50 ratio turned out to be 1.14. For the same molecule, the Ratio in assay [7] worked out at 40.

As for `NC1=NCN(c2ccccc2)C(N)=N1`, the Relative activity in assay [1] was 0.4; in assay [2], 220. The molecule also came in with an inhibitory constant (Ki) in assay [3] of 585 nM. The results for the IC50 in the assay with Plasmodium falciparum [4] and in the assay with Plasmodium falciparum [5] were 11600 nM and 356 nM, respectively. The IC50 ratio in assay [6] came to 0.03. Also, the Ratio in assay [7] is 1.8.

For the molecule `CCCC1N=C(N)N=C(N)N1c1ccc(Br)cc1` (stereo unspecified), the Relative activity in assay [1] amounted to 0.1; in assay [2] it was 1.7. The molecule further showed a Ki in assay [8] of 127 nM. Moreover, the IC50 with Plasmodium falciparum [4] is 63 nM; in the assay on Plasmodium falciparum [5], 250 nM. For the same molecule, the IC50 ratio in assay [6] was 3.97. In addition, in assay [7], the Ratio is 49.

Turning to `NC1=NCN(c2ccc(Cl)cc2)C(N)=N1`, the results for the Relative activity in assay [1] and in assay [2] were 0.5 and 16, respectively. Besides, the affinity in assay [8], expressed as Ki, was 646 nM. The figures for the IC50 in the assay with Plasmodium falciparum [4] and with Plasmodium falciparum [5] were 952 nM and 313 nM, respectively. The IC50 ratio in assay [6] was 0.33. Also, the Ratio in assay [7] was 26.

In the case of `CC1N=C(N)N=C(N)N1c1ccc(Br)cc1` (stereo unspecified), the Relative activity in assay [1] is 0.15; in assay [2], 3.8. Affinity in assay [3] was put at a Ki of 202 nM. In addition, the half-maximal inhibitory concentration (IC50) in the assay with Plasmodium falciparum [4] was determined as 132 nM; in the assay on Plasmodium falciparum [5], 277 nM. Also, the IC50 ratio in assay [6] amounted to 2.1. The Ratio in assay [7] was 35.

Regarding `CCCC1N=C(N)N=C(N)N1c1ccc(C)cc1` (stereo unspecified), the results for the Relative activity in assay [1] and in assay [2] were 0.14 and 9.1, respectively. In assay [3], this molecule had a Ki of 188 nM. The 50% inhibitory concentration (IC50) was found to be 167 nM in the assay with Plasmodium falciparum [4] and 152 nM with Plasmodium falciparum [5]. Also, the IC50 ratio in assay [6] is 0.91. Besides, the Ratio in assay [7] worked out at 14.

`CC(C)C1N=C(N)N=C(N)N1c1ccc(Cl)cc1` (stereo unspecified): the figures for the Relative activity in assay [1] and in assay [2] were 1.2 and 40.3, respectively. This molecule displayed a Ki in assay [3] of 1540 nM. Further, the half-maximal inhibitory concentration (IC50) was found to be 2910 nM in the assay on Plasmodium falciparum [4] and 2820 nM in the assay on Plasmodium falciparum [5]. For the same molecule, the IC50 ratio in assay [6] worked out at 0.97. Also, the Ratio in assay [7] was determined as 25.

Turning to `CC1N=C(N)N=C(N)N1c1ccc(Cl)cc1` (stereo unspecified), the values for the Relative activity in assay [1] and in assay [2] were 0.09 and 2.7, respectively. In assay [3], this molecule came in with an inhibition constant Ki of 127 nM. The figures for the IC50 in the assay on Plasmodium falciparum [4] and with Plasmodium falciparum [5] were 348 nM and 347 nM, respectively. The IC50 ratio in assay [6] stood at 1. For the same molecule, the Ratio in assay [7] was 31.

Consider `NC1=NC(c2ccccc2)N(c2ccc(Cl)c(Cl)c2)C(N)=N1` (stereo unspecified), for which the IC50 in the assay on Plasmodium falciparum [4] worked out at 40 nM; in the assay with Plasmodium falciparum [5] it was 29 nM.

As to `CC1(C)N=C(N)N=C(N)N1c1cccc(Cl)c1`, the IC50 in the assay on Plasmodium falciparum [4] was determined as 60 nM; in the assay on Plasmodium falciparum [5] it was 298 nM.

For the molecule `CC1(C)N=C(N)N=C(N)N1c1ccccc1`, the values for the Relative activity in assay [1] and in assay [2] were 1.05 and 13, respectively. The molecule further displayed a Ki in assay [3] of 1380 nM. Moreover, the figures for the IC50 with Plasmodium falciparum [4] and in the assay on Plasmodium falciparum [5] were 546 nM and 445 nM, respectively. Besides, the IC50 ratio in assay [6] came to 0.82. In assay [7], the Ratio worked out at 69.

For the molecule `CCC1N=C(N)N=C(N)N1c1ccc(Br)cc1` (stereo unspecified), the Relative activity in assay [1] turned out to be 0.15; in assay [2], 1.8. The Ki in assay [3] was 202 nM. The half-maximal inhibitory concentration (IC50) with Plasmodium falciparum [4] came out at 132 nM; in the assay on Plasmodium falciparum [5], 220 nM. Besides, the IC50 ratio in assay [6] amounted to 3.24. In addition, in assay [7], the Ratio was found to be 37.

Regarding `CC1(C)N=C(N)N=C(N)N1c1ccc(Br)cc1`, the Relative activity in assay [1] is 1.5; in assay [2] it was 0.7. In assay [3], this molecule registered a Ki of 1950 nM. Besides, the concentration for half-maximal inhibition (IC50) was 31 nM with Plasmodium falciparum [4] and 2760 nM with Plasmodium falciparum [5]. Besides, in assay [6], the IC50 ratio worked out at 89. Further, the Ratio in assay [7] worked out at 1770.

`Cc1ccc(N2C(N)=NC(N)=NC2C(C)C)cc1` (stereo unspecified): the Relative activity was found to be 1.11 in assay [1] and 111 in assay [2]. The molecule further showed a Ki in assay [3] of 1460 nM. For the same molecule, the IC50 in the assay on Plasmodium falciparum [4] stood at 8220 nM; in the assay with Plasmodium falciparum [5], 3450 nM. The IC50 ratio in assay [6] stood at 0.42. The Ratio in assay [7] was 8.7.

In the case of `Cc1ccc(N2C(N)=NC(N)=NC2c2ccccc2)cc1` (stereo unspecified), the Relative activity in assay [1] worked out at 0.13; in assay [2] it was 5.1. For the same molecule, the Ki in assay [8] worked out at 170 nM. Also, the results for the IC50 with Plasmodium falciparum [4] and with Plasmodium falciparum [5] were 136 nM and 39 nM, respectively. In assay [6], the IC50 ratio came to 0.29. The Ratio in assay [7] worked out at 22.

Consider `NC1=NC(c2ccccc2)N(c2ccc(Cl)cc2)C(N)=N1` (stereo unspecified), for which the Relative activity in assay [1] turned out to be 0.04; in assay [2], 3. Besides, the Ki in assay [8] came out at 49 nM. Also, the concentration for half-maximal inhibition (IC50) amounted to 27 nM in the assay on Plasmodium falciparum [4] and 44 nM in the assay on Plasmodium falciparum [5].

In the case of `NC1=NCN(c2ccc(F)cc2)C(N)=N1`, the results for the Relative activity in assay [1] and in assay [2] were 0.4 and 180, respectively. In addition, affinity in assay [3] was put at a Ki of 469 nM. Further, the IC50 in the assay with Plasmodium falciparum [4] was determined as 9660 nM; in the assay on Plasmodium falciparum [5], 312 nM. The IC50 ratio in assay [6] amounted to 0.03. Besides, the Ratio in assay [7] was determined as 1.7.

For `Cc1ccc(N2C(N)=NC(N)=NC2(C)C)cc1`, the IC50 in the assay on Plasmodium falciparum [4] was 65 nM; with Plasmodium falciparum [5], 3620 nM.

With `CCC1N=C(N)N=C(N)N1c1ccc(C)cc1` (stereo unspecified), the values for the Relative activity in assay [1] and in assay [2] were 0.1 and 3.9, respectively. Moreover, the inhibitory constant (Ki) in assay [3] was determined as 128 nM. For the same molecule, the IC50 turned out to be 273 nM with Plasmodium falciparum [4] and 517 nM in the assay on Plasmodium falciparum [5]. For the same molecule, the IC50 ratio in assay [6] was 1.89. Further, the Ratio in assay [7] turned out to be 22.

For the molecule `NC1=NC(c2ccccc2)N(c2cccc(Cl)c2)C(N)=N1` (stereo unspecified), the Relative activity in assay [1] is 0.008; in assay [2], 7.8. Further, the Ki in assay [8] was determined as 10 nM. For the same molecule, the results for the IC50 in the assay on Plasmodium falciparum [4] and with Plasmodium falciparum [5] were 455 nM and 24 nM, respectively. In assay [6], the IC50 ratio worked out at 0.05. For the same molecule, the Ratio in assay [7] worked out at 0.9.

In turn, `CC1N=C(N)N=C(N)N1c1cccc(Cl)c1` (stereo unspecified) yielded an IC50 in the assay on Plasmodium falciparum [5] of 28 nM.

In the case of `CC1(C)N=C(N)N=C(N)N1c1ccc(F)cc1`, the figures for the Relative activity in assay [1] and in assay [2] were 1.2 and 3, respectively. Also, in assay [3], the Ki was 1630 nM. The concentration for half-maximal inhibition (IC50) worked out at 294 nM in the assay with Plasmodium falciparum [4] and 1000 nM with Plasmodium falciparum [5]. Also, the IC50 ratio in assay [6] came to 3.4. Also, in assay [7], the Ratio was 355.

With `Cc1ccc(N2C(N)=NC(N)=NC2C)cc1` (stereo unspecified), the Relative activity amounted to 0.14 in assay [1] and 15 in assay [2]. In addition, in assay [3], the affinity, expressed as Ki, was 185 nM. Further, the half-maximal inhibitory concentration (IC50) stood at 462 nM in the assay on Plasmodium falciparum [4] and 464 nM in the assay on Plasmodium falciparum [5]. In addition, in assay [6], the IC50 ratio amounted to 1. Further, the Ratio in assay [7] is 7.9.

Regarding `CC1N=C(N)N=C(N)N1c1ccc(Cl)c(Cl)c1` (stereo unspecified), the Relative activity in assay [1] is 0.014; in assay [2], 0.9. In assay [3], this molecule had an inhibition constant Ki of 17.8 nM. Moreover, the concentration for half-maximal inhibition (IC50) with Plasmodium falciparum [4] came out at 35 nM; in the assay with Plasmodium falciparum [5], 19 nM. In addition, the IC50 ratio in assay [6] came out at 0.54. The Ratio in assay [7] came out at 12.7.

As for `CCC1N=C(N)N=C(N)N1c1ccc(Cl)cc1` (stereo unspecified), the Relative activity in assay [1] came out at 0.14; in assay [2], 2.4. The molecule further yielded an inhibition constant (Ki) in assay [3] of 189 nM. The values for the concentration for half-maximal inhibition (IC50) in the assay with Plasmodium falciparum [4] and in the assay with Plasmodium falciparum [5] were 40 nM and 486 nM, respectively. Also, the IC50 ratio in assay [6] turned out to be 12.2. Further, the Ratio in assay [7] is 52.

The molecule `CC(C)(C)C1N=C(N)N=C(N)N1c1ccc(Cl)cc1` (stereo unspecified) had a Relative activity in assay [1] of 63. This molecule came in with an inhibitory constant (Ki) in assay [3] of 82700 nM. Further, the IC50 is 2910 nM in the assay on Plasmodium falciparum [4] and 2820 nM in the assay on Plasmodium falciparum [5].
